From ChEMBL document CHEMBL3526089, “Selective mechanism-based inactivation of CYP3A4 by CYP3cide (PF-04981517) and its utility as an in vitro tool for delineating the relative roles of CYP3A4 versus CYP3A5 in the metabolism of drugs” (Drug Metab Dispos, 2012)

Columns and labels:
CYP2C9 = CYP2C9 (Homo sapiens, UniProt P11712); assay: Time dependent inhibition of human CYP2C9 diclofenac 4'-hydroxylase activity assessed as decrease in enzyme activity at 100 uM preincubated for 30 mins by IC25-shift assay; format: ADME; details: probe diclofenac (4'-hydroxylation)
CYP2C9, sequence (P11712 whole entry): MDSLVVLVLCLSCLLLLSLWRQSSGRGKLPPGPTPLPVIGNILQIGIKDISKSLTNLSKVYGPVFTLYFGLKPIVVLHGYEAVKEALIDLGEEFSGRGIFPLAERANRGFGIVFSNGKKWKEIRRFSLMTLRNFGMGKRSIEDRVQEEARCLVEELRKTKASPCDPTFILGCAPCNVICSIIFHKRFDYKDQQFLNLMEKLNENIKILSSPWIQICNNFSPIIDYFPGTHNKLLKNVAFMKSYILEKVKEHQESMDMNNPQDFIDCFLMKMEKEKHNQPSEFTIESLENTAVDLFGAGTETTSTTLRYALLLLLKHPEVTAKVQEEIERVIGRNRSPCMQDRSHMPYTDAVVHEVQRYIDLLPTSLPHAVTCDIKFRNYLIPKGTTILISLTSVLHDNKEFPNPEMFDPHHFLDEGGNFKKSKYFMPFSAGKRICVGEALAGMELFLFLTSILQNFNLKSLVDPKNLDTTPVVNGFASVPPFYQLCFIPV
How it was run: (§1)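 IC25-shift assay. Pooled HLMs or recombinant CYP3A4/3A5/3A7 were preincubated 30 min at 37°C with CYP3cide, with or without NADPH (1.3 mM) (N=2). Mixture diluted 10-fold into probe substrate (~KM) at 37°C. Metabolites analysed by LC/MS/MS. Readout: % decrease in activity vs control.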

CYP3A = CYP3A (Homo sapiens, UniProt P08684+P20815+P24462+Q9HB55); assay: Reversible inhibition of human CYP3A midazolam 1'-hydroxylase activity; format: ADME; details: probe midazolam (1'-hydroxylation)
How it was run: (§2)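 Reversible IC50 with pooled HLM or recombinant CYP3A7 (with POR and b5), protein 0.010–0.10 mg/ml depending on isoform. Probe substrate at its experimentally derived KM. Metabolite formation measured by LC/MS/MS. IC50 determinations run in duplicate.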

CYP3A4 [1] = biological target: T1, CYP3A4 (Homo sapiens, UniProt P08684); assay: Time dependent inhibition of midazolam 1'-hydroxylase activity of human recombinant CYP3A4 harboring human P450 oxidoreductase and b5 assessed as decrease in enzyme activity at 0.050 uM preincubated for 30 mins by IC25-shift assay; format: ADME; details: recombinant CYP3A4 with human P450 oxidoreductase and b5, probe midazolam (1'-hydroxylation); how it was run: as §1
T1 sequence (P08684 whole entry): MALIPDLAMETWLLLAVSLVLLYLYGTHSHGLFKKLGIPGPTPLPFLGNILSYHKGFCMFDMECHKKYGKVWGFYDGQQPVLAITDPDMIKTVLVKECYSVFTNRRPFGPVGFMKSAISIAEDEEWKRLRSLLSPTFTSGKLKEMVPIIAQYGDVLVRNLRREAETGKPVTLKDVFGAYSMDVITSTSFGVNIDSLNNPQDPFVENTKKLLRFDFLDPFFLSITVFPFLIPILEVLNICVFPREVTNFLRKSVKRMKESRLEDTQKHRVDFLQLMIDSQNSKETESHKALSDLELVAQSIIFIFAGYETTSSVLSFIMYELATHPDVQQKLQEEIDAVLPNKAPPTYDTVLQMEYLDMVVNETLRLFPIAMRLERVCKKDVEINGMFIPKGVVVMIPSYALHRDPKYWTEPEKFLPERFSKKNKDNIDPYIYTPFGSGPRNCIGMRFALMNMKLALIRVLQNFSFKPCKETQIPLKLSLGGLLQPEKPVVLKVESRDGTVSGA

Cytochrome P450 1A2 = Cytochrome P450 1A2 (Homo sapiens, UniProt P05177); assay: Reversible inhibition of human CYP1A2 phenacetin O-deethylase activity; format: ADME; how it was run: as §2
Cytochrome P450 1A2, sequence (P05177 whole entry): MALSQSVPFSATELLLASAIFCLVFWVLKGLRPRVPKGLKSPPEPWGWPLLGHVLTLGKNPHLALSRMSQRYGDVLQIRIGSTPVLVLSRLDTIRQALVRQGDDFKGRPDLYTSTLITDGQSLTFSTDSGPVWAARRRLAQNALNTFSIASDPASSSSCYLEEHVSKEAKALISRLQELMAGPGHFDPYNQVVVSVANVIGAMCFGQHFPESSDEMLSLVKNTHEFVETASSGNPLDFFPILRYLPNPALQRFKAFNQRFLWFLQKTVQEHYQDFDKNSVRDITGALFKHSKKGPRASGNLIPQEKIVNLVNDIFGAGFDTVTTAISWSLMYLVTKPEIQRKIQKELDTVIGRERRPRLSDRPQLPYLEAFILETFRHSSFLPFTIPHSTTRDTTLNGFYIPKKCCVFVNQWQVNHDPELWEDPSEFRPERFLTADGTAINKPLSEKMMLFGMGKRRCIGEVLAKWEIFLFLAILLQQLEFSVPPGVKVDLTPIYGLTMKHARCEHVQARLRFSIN

CYP2B6 = CYP2B6 (Homo sapiens, UniProt P20813); assay: Time dependent inhibition of human CYP2B6 bupropion hydroxylase activity assessed as decrease in enzyme activity at 100 uM preincubated for 30 mins by IC25-shift assay; format: ADME; details: probe bupropion (hydroxylation); how it was run: as §1
CYP2B6, sequence (P20813 whole entry): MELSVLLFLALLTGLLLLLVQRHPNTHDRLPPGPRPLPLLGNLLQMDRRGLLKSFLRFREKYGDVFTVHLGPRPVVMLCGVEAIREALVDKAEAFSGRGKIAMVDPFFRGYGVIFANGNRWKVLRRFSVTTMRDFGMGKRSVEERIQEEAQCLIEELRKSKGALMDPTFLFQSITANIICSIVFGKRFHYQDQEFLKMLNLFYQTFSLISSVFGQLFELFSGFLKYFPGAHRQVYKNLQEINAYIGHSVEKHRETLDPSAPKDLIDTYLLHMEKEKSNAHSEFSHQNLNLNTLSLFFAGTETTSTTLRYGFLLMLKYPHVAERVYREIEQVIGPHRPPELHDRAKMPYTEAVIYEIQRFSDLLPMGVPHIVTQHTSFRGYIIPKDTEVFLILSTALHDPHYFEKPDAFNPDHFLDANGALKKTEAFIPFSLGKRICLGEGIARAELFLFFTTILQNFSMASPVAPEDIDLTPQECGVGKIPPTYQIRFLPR

Cytochrome P450 3A4 [2] = biological target: T2, Cytochrome P450 3A4 (Homo sapiens, UniProt P08684); assay: Inhibition of midazolam 1'-hydroxylase activity of human recombinant CYP3A4 harboring human P450 oxidoreductase and b5 assessed as decrease in enzyme activity preincubated for 30 mins by LC-MS/MS analysis; format: ADME
T2 sequence (P08684 whole entry): as the sequence (P08684 whole entry) above
How it was run: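 Recombinant CYP3A4 with POR and cytochrome b5 was preincubated with inhibitor at 0.050 µM, with or without NADPH (1.3 mM), for 30 min at 37°C (N=2). The mixture was then diluted 10-fold into the probe substrate (about KM) at 37°C and analysed for metabolite. Results are percent decrease in activity versus control.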

CYP2C19 = CYP2C19 (Homo sapiens, UniProt P33261); assay: Time dependent inhibition of human CYP2C19 S-mephenytoin 4'-hydroxylase activity assessed as decrease in enzyme activity at 100 uM preincubated for 30 mins by IC25-shift assay; format: ADME; details: probe S-mephenytoin (4'-hydroxylation); how it was run: as §1
CYP2C19, sequence (P33261 whole entry): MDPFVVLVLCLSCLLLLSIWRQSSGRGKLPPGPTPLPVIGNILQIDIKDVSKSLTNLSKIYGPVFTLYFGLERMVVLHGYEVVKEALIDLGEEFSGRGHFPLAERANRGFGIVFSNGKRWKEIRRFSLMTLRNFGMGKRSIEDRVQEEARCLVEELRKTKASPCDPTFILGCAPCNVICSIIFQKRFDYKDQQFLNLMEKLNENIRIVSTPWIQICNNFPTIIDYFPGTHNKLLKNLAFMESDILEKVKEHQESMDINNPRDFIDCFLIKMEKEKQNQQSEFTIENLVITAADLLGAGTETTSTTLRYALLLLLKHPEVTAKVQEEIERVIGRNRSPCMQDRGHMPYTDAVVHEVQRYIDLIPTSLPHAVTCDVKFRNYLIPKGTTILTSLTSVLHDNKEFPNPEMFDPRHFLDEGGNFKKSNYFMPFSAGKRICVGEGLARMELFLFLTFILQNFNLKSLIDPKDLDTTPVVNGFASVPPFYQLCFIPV

CYP3A5*3/*3 [3] = assay: Inhibition of CYP3A5*3/*3 in human liver microsomes assessed as midazolam 1'-hydroxylase activity at 0.56 uM after 10 mins; format: ADME; details: liver microsomes (CYP3A5*3/*3 genotype), probe midazolam (1'-hydroxylation)
How it was run: (§3)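 Genotyped individual HLMs (0.1 mg/ml) preincubated at 37°C with CYP3cide (0–1.3 μM; 10 min in the two-donor study, 5 min in the 30-donor study), with or without 1.3 mM NADPH (N=3). Mixture diluted 20-fold into 23 μM midazolam for 6 min. 1'-OH-midazolam measured. Readout: % of vehicle/no-NADPH control activity.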

[4] = Inhibition of CYP3A5*3/*3 in 5 mg/ml of human liver microsomes assessed as midazolam 1'-hydroxylase activity at 13 uM after 10 mins; format: ADME
Cytochrome P450 2B6 = Cytochrome P450 2B6 (Homo sapiens, UniProt P20813); assay: Reversible inhibition of human CYP2B6 bupropion hydroxylase activity; format: ADME; how it was run: as §2
Cytochrome P450 2B6, sequence (P20813 whole entry): as the sequence (P20813 whole entry) above

CYP2C8 = CYP2C8 (Homo sapiens, UniProt P10632); assay: Time dependent inhibition of human CYP2C8 paclitaxel 6alpha-hydroxylase activity assessed as decrease in enzyme activity at 100 uM preincubated for 30 mins by IC25-shift assay; format: ADME; details: probe paclitaxel (6alpha-hydroxylation); how it was run: as §1
CYP2C8, sequence (P10632 whole entry): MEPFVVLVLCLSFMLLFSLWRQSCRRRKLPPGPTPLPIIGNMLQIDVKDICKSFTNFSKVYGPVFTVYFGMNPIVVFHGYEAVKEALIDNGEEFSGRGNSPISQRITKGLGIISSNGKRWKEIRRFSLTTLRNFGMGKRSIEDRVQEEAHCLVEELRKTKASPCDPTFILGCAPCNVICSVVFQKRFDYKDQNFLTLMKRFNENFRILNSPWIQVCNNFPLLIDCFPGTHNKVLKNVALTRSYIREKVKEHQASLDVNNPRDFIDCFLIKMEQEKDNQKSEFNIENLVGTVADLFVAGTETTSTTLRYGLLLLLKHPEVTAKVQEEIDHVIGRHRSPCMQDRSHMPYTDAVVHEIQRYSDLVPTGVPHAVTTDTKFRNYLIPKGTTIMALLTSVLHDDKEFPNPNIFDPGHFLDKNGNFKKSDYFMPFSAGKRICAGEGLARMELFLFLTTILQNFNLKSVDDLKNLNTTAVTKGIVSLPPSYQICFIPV

Cytochrome P450 3A5 [5] = biological target: T3, Cytochrome P450 3A5 (Homo sapiens, UniProt P20815); assay: Drug metabolism assessed as human recombinant CYP3A5 in presence of human P450 oxidoreductase and b5-mediated 1-((3S)-1-(1-methyl-3-(1-methyl-5-p-tolyl-1H-pyrazol-4-yl)-1H-pyrazolo[3,4-d]pyrimidin-4-yl)pyrrolidin-3-yl)-2,3,4,5-tetrahydropyridinium formation at 10 uM by HPLC-MS analysis in presence of KCN and NADPH; details: recombinant enzyme
Target sequence in this assay (P20815 whole entry, looked up): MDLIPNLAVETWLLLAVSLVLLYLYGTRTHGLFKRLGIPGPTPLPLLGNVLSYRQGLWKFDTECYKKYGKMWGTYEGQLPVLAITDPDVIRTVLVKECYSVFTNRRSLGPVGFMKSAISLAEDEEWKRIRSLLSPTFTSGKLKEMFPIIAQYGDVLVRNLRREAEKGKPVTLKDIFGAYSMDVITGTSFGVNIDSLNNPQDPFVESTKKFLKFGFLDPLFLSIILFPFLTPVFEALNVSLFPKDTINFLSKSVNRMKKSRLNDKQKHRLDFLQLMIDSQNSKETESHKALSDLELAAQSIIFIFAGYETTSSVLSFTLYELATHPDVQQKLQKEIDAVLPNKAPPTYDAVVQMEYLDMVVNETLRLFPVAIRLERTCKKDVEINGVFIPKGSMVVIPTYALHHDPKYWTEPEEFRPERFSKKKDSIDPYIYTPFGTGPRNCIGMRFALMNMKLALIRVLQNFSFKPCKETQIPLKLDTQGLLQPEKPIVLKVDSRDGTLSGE

CYP3A5*3/*3 [6] = assay: Time dependent inhibition of CYP3A5*3/*3 in human liver microsomes assessed as midazolam 1'-hydroxylase activity at 0.56 uM after 10 mins by dilution method; format: ADME; details: human liver microsomes (CYP3A5*3/*3 genotype), probe midazolam (1'-hydroxylation); how it was run: as §3
Cytochrome P450 3A4 [7] = biological target: T2, Cytochrome P450 3A4; assay: Inhibition of testosterone 6beta-hydroxylase activity of human recombinant CYP3A4 in presence of human P450 oxidoreductase and b5 assessed as decrease in enzyme activity preincubated for 30 mins by LC-MS/MS analysis; format: ADME
Cytochrome P450 3A5 [8] = biological target: T3, Cytochrome P450 3A5; assay: Reversible inhibition of testosterone 6beta-hydroxylase activity of human recombinant CYP3A5 in presence of human P450 oxidoreductase and b5; format: ADME
How it was run: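 Recombinant CYP3A5 expressed in baculovirus, with P450 oxidoreductase and cytochrome b5 (P450:POR:b5 1:13:7). Enzyme at 0.010 mg/ml for midazolam 1'-hydroxylase and 0.020 mg/ml for testosterone 6β-hydroxylase. Each substrate at its experimentally derived KM. IC50 determined in duplicate.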
Target sequence in this assay (P20815 whole entry): as the sequence (P20815 whole entry, looked up) above

CYP3A4 [9] = biological target: T1, CYP3A4; assay: Time dependent inhibition of testosterone 6beta-hydroxylase activity of human recombinant CYP3A4 in presence of human P450 oxidoreductase and b5 assessed as decrease in enzyme activity at 0.050 uM preincubated for 30 mins by IC25-shift assay; format: ADME; details: recombinant CYP3A4 with human P450 oxidoreductase and b5, probe testosterone (6beta-hydroxylation); how it was run: as §1
Cytochrome P450 3A5 [10] = biological target: T3, Cytochrome P450 3A5; assay: Drug metabolism assessed as human recombinant CYP3A5 in presence of human P450 oxidoreductase and b5-mediated 1-((3S)-1-(1-methyl-3-(1-methyl-5-p-tolyl-1H-pyrazol-4-yl)-1H-pyrazolo[3,4-d]pyrimidin-4-yl)pyrrolidin-3-yl)-2,3,4,5-tetrahydropyridinium formation at 10 uM by HPLC-MS analysis in presence of KCN and NADPH; format: ADME; details: recombinant enzyme
How it was run: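 Recombinant CYP3A4 or CYP3A5 (50 pmol/ml final) added, without preincubation, to 10 µM CYP3cide with NADPH (final 1 mM) in 100 mM phosphate pH 7.4. Trapping incubations also held 200 µM KCN or 5 mM GSH (final). Incubated 1 h at 37°C, quenched with acetonitrile, dried, reconstituted. Metabolites analysed by LC/Orbitrap ESI-MS.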
Target sequence in this assay (P20815 whole entry): as the sequence (P20815 whole entry, looked up) above

Cytochrome P450 3A4 [11] = biological target: T2, Cytochrome P450 3A4; assay: Reversible inhibition of testosterone 6beta-hydroxylase activity of human recombinant CYP3A4 in presence of human P450 oxidoreductase and b5; format: ADME
How it was run: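 IC50 was measured with baculovirus-expressed CYP3A4 plus POR and cytochrome b5 (P450:reductase:b5 1:5:7), with substrate at its experimentally derived KM, in duplicate. Enzyme was 0.010 mg/ml for midazolam 1'-hydroxylation and 0.020 mg/ml for testosterone 6β-hydroxylation.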

CYP3A5*1/*1 = assay: Inhibition of CYP3A5*1/*1 in human liver microsomes assessed as midazolam 1'-hydroxylase activity at 0.56 uM after 10 mins; format: ADME; details: liver microsomes (CYP3A5*1/*1 genotype), probe midazolam (1'-hydroxylation); how it was run: as §3

## Cc1ccc(-c2c(-c3nn(C)c4ncnc(N5CC[C@H](N6CCCCC6)C5)c34)cnn2C)cc1
CYP2C9
  inhibition at 30 min, 100 µM: 5.4%
CYP3A
  IC50: 330 nM
CYP3A4 [1]
  inhibition at 30 min, 0.05 µM: 87%
Cytochrome P450 1A2
  IC50: 43000 nM
CYP2B6
  inhibition at 30 min, 100 µM: 2.4%
Cytochrome P450 3A4 [2]
  Ki: 120 nM
CYP2C19
  inhibition at 30 min, 100 µM: 0.79%
CYP3A5*3/*3 [3]
  inhibition at 10 min, 0.56 µM: > 85%
[4]
  inhibition (INH): Active
Cytochrome P450 2B6
  IC50: 88000 nM
CYP2C8
  inhibition at 30 min, 100 µM: 13%
Cytochrome P450 3A5 [5]
  Drug metabolism: metabolite_detected
CYP3A5*3/*3 [6]
  inhibition at 10 min, 0.56 µM: 0.4%
Cytochrome P450 3A4 [7]
  Ki: 170 nM
Cytochrome P450 3A5 [8]
  IC50: 71000 nM
CYP3A4 [9]
  inhibition at 30 min, 0.05 µM: 74%
Cytochrome P450 3A5 [10]
  Drug metabolism: metabolite_detected
Cytochrome P450 3A4 [11]
  IC50: 690 nM
CYP3A5*1/*1
  inhibition at 10 min, 0.56 µM: 23%
